Tn6 DDE FP = inhibitors of Tn6 peptide binding to fibrin DD(E), primary screen, biochemical, fluorescence polarization, human fibrin, Tn6 probe; Fibrinogen beta chain (Homo sapiens), P02675; inhibition, % at 8.3 µM; Fibrin DD(E) TRITC-Tn6 fluorescence polarization displacement; 370,000 compounds, 0.21% hits;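 active means inhibition above a per-campaign cutoff: mean of compounds within control limits plus 3 SD, cut at about 15% in these data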
ABHD4 inh = ABHD4 inhibitors, primary screen, biochemical, fluorescence polarization, mouse; 370,000 compounds, 0.54% hits; inhibition, % at 8.92 µM; purified mABHD4, FP-Rh probe fluorescence polarization; (Lyso)-N-acylphosphatidylethanolamine lipase (Mus musculus), Q8VD66; AID 720543, 2013;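 active means inhibition exceeding the mean over every tested compound plus 3 SD, cut at about 30% in these data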
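Assay system: mABHD4 protein; medium: HEPES pH 7.0, NaCl, Pluronic buffer; dosing: 8.92 µM, single dose; schedule: 45 min + 60 min at 25 °C; signal: FP readout, ex 525 nm / em 598 nm; read-out: normalized percent inhibition of probe labeling; repeats: single replicate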
TCR-CD3 inh = inhibitors of human TCR-CD3 interaction, primary screen, biochemical, fluorescence, TAMRA-labeled TCR probe | AID 651800, 2012 | T-cell receptor (TCR) | 360,000 compounds, 0.37% hits | inhibition, % at 9.4 µM;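 further: recombinant mutant TCR 2C K166C tagged with TAMRA read by polarization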
SIAE inh = human SIAE inhibitors, primary screen, biochemical, fluorescence polarization, FP-Rh probe, 1536-well HTS; SIAE FP-Rh probe binding; inhibition, % at 9.66 µM; 370,000 compounds, 0.69% hits;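 active means inhibition above a cutoff: mean of compounds within the control limits plus 3 SD of those, cut at about 17% in these data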
Target sequence (Q9HAT2 whole entry, looked up): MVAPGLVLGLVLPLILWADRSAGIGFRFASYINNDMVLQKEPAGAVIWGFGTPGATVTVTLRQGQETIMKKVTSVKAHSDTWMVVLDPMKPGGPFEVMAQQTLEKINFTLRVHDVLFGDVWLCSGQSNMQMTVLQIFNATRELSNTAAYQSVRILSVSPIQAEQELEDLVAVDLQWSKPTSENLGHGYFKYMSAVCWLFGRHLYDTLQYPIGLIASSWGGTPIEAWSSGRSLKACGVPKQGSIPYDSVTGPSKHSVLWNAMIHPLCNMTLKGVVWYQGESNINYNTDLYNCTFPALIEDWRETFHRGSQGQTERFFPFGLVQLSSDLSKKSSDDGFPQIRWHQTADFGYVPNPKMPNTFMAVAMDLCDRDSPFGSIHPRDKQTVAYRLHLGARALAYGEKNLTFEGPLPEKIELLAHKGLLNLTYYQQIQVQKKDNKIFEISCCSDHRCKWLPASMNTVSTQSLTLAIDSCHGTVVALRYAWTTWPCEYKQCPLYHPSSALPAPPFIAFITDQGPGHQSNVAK
DDE Tn7 FP inh = inhibitors of Tn7 peptide binding to fibrin DD(E), primary screen, biochemical, fluorescence polarization, human fibrin, Tn7 probe. Fibrinogen beta chain (Homo sapiens), P02675. FP displacement of FITC-Tn7 peptide from fibrin DD(E); 0% = median of compound wells per plate. inhibition, % at 8.3 µM. 370,000 compounds, 0.13% hits. AID 720508, 2013;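 active means inhibition above the mean of compounds falling within the control limits plus 3 SD of them, cut at about 14% in these data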
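Assay system: human fibrin DD(E). Input: DD(E) 2 µM final. Medium: Tris buffer with calcium and detergent, pH 7.8. Compound dosing: single point at 8.3 µM. Timing: 10 min plus 3 h, room temperature. Technique: fluorescence polarization of the labelled Tn7 tracer. Read-out: percent inhibition. Replicates: singlicate testing.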
HTRA1 inhibitor = HTRA1 serine protease inhibitors, primary screen, biochemical, fluorescence polarization, HTS. Q92743. recombinant HTRA1, FP-rhodamine activity-based probe. inhibition, % at 5.96 µM. 340,000 compounds, 0.5% hits; in the data active means inhibition above about 36%
HTRA1 inh conf = HTRA1 protease inhibitors, retest, confirmation, biochemical, fluorescence polarization; shares compounds with HTRA1 inhibitor; recombinant HTRA1, FP-rhodamine activity-based probe; inhibition, % at 5.96 µM; 1,600 compounds, 66% hits; AID 540248, 2011;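 active means mean inhibition over three repeats above a set limit taken from the earlier primary screen, cut at about 37% in these data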;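 further: inhibitors block probe binding so polarization drops and inhibition rises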
BSA probe FL = compounds interfering with TAMRA-BSA probe, counter-screen for TCR-CD3 interaction inhibitor project, biochemical, fluorescence, TAMRA-labeled BSA | inhibition, % at 9.4 µM | shares compounds with TCR-CD3 inh | 1,200 compounds, 10% hits | TAMRA-labeled BSA probe fluorescence counterscreen | AID 652035, 2013; in the data active means inhibition above about 23%
TCR-CD3 conf = TCR-CD3 interaction inhibitors, retest, confirmation, biochemical, fluorescence, TAMRA-labeled TCR probe; 1,200 compounds, 48% hits; shares compounds with TCR-CD3 inh; AID 652036, 2013; inhibition, % at 9.4 µM; TAMRA-labeled TCR probe fluorescence binding assay
DDE Tn6 FP ctr = counter-screen hit for Tn6 peptide-fibrin DD(E) binding disruption; shares compounds with Tn6 DDE FP; inhibition, % at 8.3 µM; TRITC-Tn6 fluorescence polarization displacement; 0% = median of compound wells, not DMSO; 680 compounds, 2% hits;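 active means inhibition above the mean of test compounds lying between the control limits plus 3 SD of those, cut at about 14% in these data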
Tn6 DDE conf = inhibitors of Tn6 peptide binding to fibrin DD(E), confirmation, biochemical, fluorescence polarization, human fibrin, Tn6 probe. FP displacement of TRITC-Tn6 peptide from DD(E); 0% = per-plate median of test wells. 680 compounds, 10% hits. shares compounds with Tn6 DDE FP. inhibition, % at 8.3 µM. AID 720631, 2013;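 active means inhibition above the mean of compounds lying within the control limits plus 3 SD, cut at about 16% in these data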
mABHD4 conf = ABHD4 inhibitors, retest, confirmation, biochemical, fluorescence polarization, mouse; AID 720658, 2013; 1,800 compounds, 55% hits; shares compounds with ABHD4 inh; purified mABHD4, FP-Rh probe fluorescence polarization; inhibition, % at 8.92 µM;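 active means mean inhibition across replicates above the hit cutoff set in the primary screen, cut at about 30% in these data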
Of the large screens only hits and unclear results are named; the others gave an inactive call (follow-up assays come after a bar, where shown). An excerpt weighted towards active compounds, which were near 1.8% of everything screened. Unless noted, no stated cut-off is given here; in the data, active means inhibition above about 19%; inactive means the rest.

COc1ccc(Nc2c([N+](=O)[O-])ccc3c2=NC2(CCCCC2)N=3)cc1	ABHD4 inh 30.5, HTRA1 inhibitor 54.7 | HTRA1 inh conf 51.9 | mABHD4 conf 40.3
O=c1cc2c(=O)oc3cc(O)c(O)oc3c2c(O)c1O	ABHD4 inh 42, TCR-CD3 inh 26, HTRA1 inhibitor 47 | HTRA1 inh conf 38 | BSA probe FL inactive | TCR-CD3 conf 19 | mABHD4 conf 34
O=c1cc(-c2ccccc2)oc2cc(O)c(O)c(O)c12	ABHD4 inh 52, TCR-CD3 inh 38, HTRA1 inhibitor 80 | HTRA1 inh conf 85 | BSA probe FL inactive | TCR-CD3 conf 24 | mABHD4 conf 37
O=C(O)c1cccc(N/N=C(\N=Nc2ccccc2)c2ccccc2)c1	ABHD4 inh 72, HTRA1 inhibitor 59 | HTRA1 inh conf 74 | mABHD4 conf 104
CCC(=Nc1ccc(N)cc1)C1=C(O)C(C(=O)OC)C(C)(C)CC1=O (configuration not stated)	Tn6 DDE FP 125.2, ABHD4 inh 82.0, TCR-CD3 inh 68.0, SIAE inh 24.8, HTRA1 inhibitor 53.2 | HTRA1 inh conf inactive | BSA probe FL inactive | TCR-CD3 conf inactive | mABHD4 conf inactive
O=C(CN1CCC(NC(=O)NC2CCCC2)CC1)Nc1ccc2c(c1)OCCO2	none (no result: TCR-CD3 inh, HTRA1 inhibitor)
Cc1cc(C)c(C)c(S(=O)(=O)N2CCC(C(=O)NNC(=O)c3ccccc3O)CC2)c1C	TCR-CD3 inh 32, HTRA1 inhibitor 46 | HTRA1 inh conf 48 | BSA probe FL inactive | TCR-CD3 conf 22
CC(C)[C@@H](CO)N1Cc2nnn(Cc3ccccc3)c2-c2ccccc2S1(=O)=O	none (no result: TCR-CD3 inh, HTRA1 inhibitor)
Oc1cccc(/C=N/N=C/c2cccc(O)c2O)c1O	ABHD4 inh 36, HTRA1 inhibitor 36 | HTRA1 inh conf 45 | mABHD4 conf inactive
O=C(CCN1CCN(c2ccccc2)CC1)N/N=C/c1ccc(O)c(O)c1O	TCR-CD3 inh 30, HTRA1 inhibitor 47 | HTRA1 inh conf 37 | BSA probe FL inactive | TCR-CD3 conf 24
CN(C(=O)[C@@H]1CC=C[C@@H]2CCN(C3CCCCC3)C(=O)[C@@H]21)c1ccccc1	none (no result: TCR-CD3 inh, HTRA1 inhibitor)
CN(C)c1ccc(Cc2cc3c(O)ccc(O)c3cc(Cc3ccc(N(C)C)cc3)c2=O)cc1	ABHD4 inh 83, TCR-CD3 inh 43, SIAE inh 56, HTRA1 inhibitor 84 | HTRA1 inh conf 72 | BSA probe FL inactive | TCR-CD3 conf 38
C=CCn1c(SCC(=O)c2ccc(O)c(O)c2)nnc1-c1ccc(OC)cc1	ABHD4 inh 38, HTRA1 inhibitor 56 | HTRA1 inh conf 79 | mABHD4 conf inactive
CCOc1ccc(N=c2scc(-c3ccccc3)n2CCO)cc1	none
Cc1cc2ccccc2n1CCNC(=O)C1CCCCC1	Tn6 DDE FP 39, HTRA1 inhibitor 36 | HTRA1 inh conf inactive | DDE Tn6 FP ctr inactive | Tn6 DDE conf inactive
COc1ccc(/C=C/S(=O)(=O)NC2CCCC2)c(CNC(=O)OC(C)(C)C)c1	none (no result: TCR-CD3 inh, HTRA1 inhibitor)
C=CCN1C(=O)[C@H](CC(=O)N2CCN(C(=O)c3ccco3)CC2)[C@@]2(C(=O)OCC)CCCC=C12	none (no result: TCR-CD3 inh, HTRA1 inhibitor)
O=C(COc1ccc2ccc(=O)oc2c1)NC1CCCC1	none
COc1ccc(/C=C2/CN(Cc3ccc(OC)cc3OC)C3=NC(c4ccc5ccccc5c4)CC(=O)N32)cc1 (configuration not stated)	none (no result: TCR-CD3 inh, HTRA1 inhibitor)
Cc1ccc(NC2=C(NC(=O)c3ccccc3)C(=O)c3ccccc3C2=O)cc1Cl	ABHD4 inh 30, HTRA1 inhibitor 44 | HTRA1 inh conf 42 | mABHD4 conf 50
O=C(Nc1ccc2c(c1)OCO2)OC1CCC12CCCCC2 (configuration not stated)	none (no result: TCR-CD3 inh, HTRA1 inhibitor)
Cc1ccc(NC(=O)CSc2nnc(-c3cc(-c4ccc(Cl)cc4)n[nH]3)n2N)cc1	none (no result: TCR-CD3 inh, HTRA1 inhibitor)
C/C(=C/c1nc(N)n(Cc2ccccc2)c1Cc1ccccc1)Cn1[nH]c(=O)n(-c2ccccc2)c1=O	none (no result: TCR-CD3 inh, HTRA1 inhibitor)
O=c1cc(-c2ccc(O)cc2)oc2c(O)c(O)c(O)c(O)c12	ABHD4 inh 36, TCR-CD3 inh 23, HTRA1 inhibitor 52 | HTRA1 inh conf 59 | BSA probe FL inactive | TCR-CD3 conf 38 | mABHD4 conf inactive
CC(C)C(=O)NC(c1ccco1)c1ccc2cccnc2c1O (configuration not stated)	none
Cc1ccc(/C=C2\SC(=S)N(CCC(=O)NNC(=O)c3ccccc3O)C2=O)cc1	TCR-CD3 inh 29, HTRA1 inhibitor 38 | HTRA1 inh conf 59 | BSA probe FL inactive | TCR-CD3 conf 33
COc1ccc2nc(C)cc(SCC(=O)N/N=C/c3ccc(O)c(O)c3)c2c1	TCR-CD3 inh 40, HTRA1 inhibitor 38 | HTRA1 inh conf 59 | BSA probe FL inactive | TCR-CD3 conf 71
CCCCCCCCCCCCCCC(O)C[N+](C)(CCO)CCO (configuration not stated)	ABHD4 inh 44.9, HTRA1 inhibitor 54.4 | HTRA1 inh conf 54.8 | mABHD4 conf 48.1
CC(C)NC(=O)N[C@H]1C[C@@H]2O[C@H](CO)CC[C@@H]2O[C@@H]1CCc1ccc(-c2ccc(F)cc2)cc1	none (no result: TCR-CD3 inh, HTRA1 inhibitor)
